Assay outcomes as filed in PubChem BioAssay.
Rows were chosen to be rich in hits. Some 5.8% of all compounds tested hit in one or more screens of this group.
GASC1 inh = blocks human GASC-1 (KDM4C) demethylase activity. hit rate 0.15% among 96,000. AID 720574. inhibition, % at 12.5 µM. Q9H3R0. GST-KDM4C 2-372, H3K9me3 peptide, LANCE TR-FRET;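 active = mean replicate inhibition above about 25%, with at least 55% of replicates also reaching it, limit read from the data, passing the limit was not always enough; inconclusive = only one of those two conditions met; inactive = neither condition met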
Target sequence (Q9H3R0 2-372 limits assumed): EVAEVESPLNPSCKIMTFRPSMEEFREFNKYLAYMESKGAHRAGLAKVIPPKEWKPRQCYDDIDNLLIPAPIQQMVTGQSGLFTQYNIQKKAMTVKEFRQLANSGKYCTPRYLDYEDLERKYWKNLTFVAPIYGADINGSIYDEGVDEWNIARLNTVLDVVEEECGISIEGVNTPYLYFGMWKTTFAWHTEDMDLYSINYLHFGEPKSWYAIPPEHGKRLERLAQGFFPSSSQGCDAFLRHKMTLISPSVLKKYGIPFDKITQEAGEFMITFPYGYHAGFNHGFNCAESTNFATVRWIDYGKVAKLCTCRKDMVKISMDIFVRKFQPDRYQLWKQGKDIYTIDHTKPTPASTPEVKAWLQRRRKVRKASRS
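System – N-terminal GST-fused human GASC-1 (KDM4C) fragment, residues 2-372 · Input – enzyme final amount 10 nM · Technique – LANCE TR-FRET, Eu antibody, ULight-streptavidin, EDTA, ex 340 nm, em 618/671 nm · Medium – HEPES buffer, pH 7.5, plus ascorbate · Incubation – enzyme reaction 30 min, then detection 60 min, both room temperature · Reagent – H3K9me3 peptide with Fe(II)/2OG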
T cruzi growth-1 = blocks T. cruzi growth in NIH3T3 culture. T. cruzi beta-gal in NIH3T3, GalScreen luminescence, 90 h. inhibition, % at 8.34 µM. hit rate 5.9% among 77,000. AID 624255;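 active = mean inhibition above about 93%, with at least 55% of replicates each passing it, limit read from the data, passing the limit was not always enough; inconclusive = only one of those two conditions holds; inactive = neither condition holds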
IDH1 mut inh = inhibitors of human IDH1 R132H; O75874; IDH1 R132H reductase, diaphorase/resazurin fluorescence, 60 min; inhibition, % at 10 µM; hit rate 0.18% among 70,000; AID 624101; in the data active = inhibition above about 34%; inconclusive = no clear call, values can overlap the other calls; inactive = below about 11%
Target sequence (O75874 whole entry R132H): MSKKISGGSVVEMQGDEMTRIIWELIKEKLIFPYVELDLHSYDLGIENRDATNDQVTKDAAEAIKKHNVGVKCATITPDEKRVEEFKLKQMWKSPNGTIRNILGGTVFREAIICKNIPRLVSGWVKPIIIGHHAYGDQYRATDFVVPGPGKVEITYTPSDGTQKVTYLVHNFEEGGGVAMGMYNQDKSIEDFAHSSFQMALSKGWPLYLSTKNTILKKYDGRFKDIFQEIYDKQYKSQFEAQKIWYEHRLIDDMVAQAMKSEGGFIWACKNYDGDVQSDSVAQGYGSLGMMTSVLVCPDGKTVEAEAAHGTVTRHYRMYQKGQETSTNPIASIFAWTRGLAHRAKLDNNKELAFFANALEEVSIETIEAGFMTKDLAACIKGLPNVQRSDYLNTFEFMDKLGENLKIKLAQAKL
Pf Dd2 inh = blocks growth of Plasmodium falciparum Dd2 parasites | P. falciparum Dd2 growth, SYBR Green, 72 h; stronger effect = lower value | hit rate 2.3% among 94,000 | activity change, % at 10 µM; in the data active = activity change below about -80%; inconclusive = no clear call, values can overlap the other calls
T cruzi growth-2 = inhibitors of T. cruzi proliferation; T. cruzi beta-gal in NIH3T3, GalScreen luminescence, 90 h; shares compounds with T cruzi growth-1; hit rate 72% among 5,600; inhibition, % at 8.35 µM; AID 651739;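 active = mean replicate inhibition above about 95% and at least 55% of replicates individually reaching it, limit read from the data; inconclusive = only one of the two criteria is met; inactive = neither criterion is met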
T cruzi growth-3 = inhibitors of T. cruzi proliferation; shares compounds with T cruzi growth-1; hit rate 21% among 5,600; inhibition, % at 2.09 µM; AID 651740; T. cruzi beta-gal in NIH3T3, GalScreen luminescence, 90 h;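 active = mean inhibition above about 95%, with at least 55% of replicates also reaching it, limit read from the data; inconclusive = meets just one of the two conditions; inactive = meets neither condition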
3T3 cytotox = kills mouse NIH/3T3 fibroblasts; NIH/3T3 viability, CellTiter-Glo ATP luminescence, 90 h; cytotoxicity (signal decrease), % at 8.35 µM; shares compounds with T cruzi growth-1; hit rate 14% among 5,600;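 active = mean signal decrease across replicates above about 35% based on untreated-well scatter, with enough replicates individually passing, limit read from the data; inconclusive = no rule stated though some were filed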
3T3 cytotox 2 = kills mouse NIH/3T3 fibroblasts; shares compounds with T cruzi growth-1; NIH/3T3 viability, CellTiter-Glo ATP luminescence, 90 h; inhibition, % at 24.9 µM; hit rate 56% among 5,600; AID 651744;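 active = mean loss of cell viability signal at or above a set limit, and enough replicates individually reaching it; inconclusive = meets only the mean limit or only the replicate share; inactive = meets neither condition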
Large screens that a line does not name were inactive (follow-up assays come after a bar, where shown).

COc1ccc(NC(=O)Nc2ccc3c(c2)C(=O)N([C@H](C)CO)C[C@H](C)[C@H](CN(C)Cc2ccc(-c4ccccc4)cc2)O3)cc1	T cruzi growth-1 inconclusive | T cruzi growth-2 100 | T cruzi growth-3 inactive | 3T3 cytotox inactive | 3T3 cytotox 2 inactive
COc1ccccc1-c1cn(CC[C@H]2CC[C@H](NC(=O)C3CCCCC3)[C@@H](CO)O2)nn1	none
C[C@H]1CCCCO[C@H](CN(C)CC2CCCCC2)[C@@H](C)CN([C@@H](C)CO)C(=O)c2cc(NC(=O)Nc3ccc(F)cc3)ccc2O1	T cruzi growth-1 115.3, Pf Dd2 inh -83.0 | T cruzi growth-2 97.2 | T cruzi growth-3 113.9 | 3T3 cytotox 47.1 | 3T3 cytotox 2 103.1
C[C@H](CO)N1C[C@H](C)[C@H](CN(C)C(=O)Nc2cc(F)ccc2F)Oc2cc(C#CC3CC3)ccc2S1(=O)=O	T cruzi growth-1 117 (no result: IDH1 mut inh) | T cruzi growth-2 112 | T cruzi growth-3 inactive | 3T3 cytotox inactive | 3T3 cytotox 2 inactive
O=S(=O)(c1ccccc1F)N1C[C@H]2[C@@H](c3ccccc31)[C@@H](CO)N2Cc1ccc2c(c1)OCO2	T cruzi growth-1 98.7 (no result: IDH1 mut inh) | T cruzi growth-2 103.0 | T cruzi growth-3 100.4 | 3T3 cytotox inactive | 3T3 cytotox 2 inactive
C[C@@H]1CCCCO[C@H](CN(C)C(=O)Nc2ccc(F)cc2)[C@@H](C)CN([C@@H](C)CO)C(=O)c2cc(NS(=O)(=O)c3ccccc3)ccc2O1	none
Cc1noc(C)c1NC(=O)Nc1ccc2c(c1)C(=O)N(C)[C@H]1CC[C@@H](CC(=O)N[C@H]3CCN(Cc4ccccc4)C3)O[C@@H]1CO2	T cruzi growth-1 104.4 (no result: IDH1 mut inh) | T cruzi growth-2 inactive | T cruzi growth-3 inactive | 3T3 cytotox inactive | 3T3 cytotox 2 inactive
N#C[C@@H]1[C@H](c2ccc(C#Cc3ccc(F)cc3)cc2)[C@@H](CO)N1C(=O)Nc1ccc(F)cc1	none (no result: IDH1 mut inh)
Cn1cnc(S(=O)(=O)N2CC[C@H]3[C@H](CO)Nc4ccc(-c5ccccc5)cc4[C@H]32)c1	T cruzi growth-1 101.4 (no result: IDH1 mut inh) | T cruzi growth-2 102.9 | T cruzi growth-3 inactive | 3T3 cytotox inactive | 3T3 cytotox 2 inactive
COc1ccc(-c2ccc3c(c2)O[C@H](CN(C)C(=O)c2ccccc2F)[C@@H](C)CN([C@@H](C)CO)S3(=O)=O)cc1	T cruzi growth-1 106 | T cruzi growth-2 105 | T cruzi growth-3 inactive | 3T3 cytotox inactive | 3T3 cytotox 2 54
CO[C@@H]1CN(C)C(=O)c2cc(NC(=O)C3CC3)ccc2OC[C@H](C)N(Cc2cc(F)ccc2F)C[C@@H]1C	none
C[C@@H]1CN([C@@H](C)CO)S(=O)(=O)c2ccc(-c3cccnc3)cc2O[C@@H]1CN(C)Cc1cccnc1	none (no result: IDH1 mut inh)
COc1ccc(NC(=O)N2CCCCN3[C@@H](CO)[C@H](c4ccc(C#Cc5ccccc5)cc4)[C@@H]3C2)cc1	none (no result: GASC1 inh, IDH1 mut inh)
C[C@@H]1CN([C@H](C)CO)C(=O)CCCn2cc(nn2)CO[C@H]1CN(C)Cc1ccc2c(c1)OCO2	none
COc1ccc(C#Cc2ccc([C@@H]3[C@@H](CO)N4CCCCN(C(=O)Nc5ccccc5)C[C@H]34)cc2)cc1	none (no result: IDH1 mut inh)
C[C@@H]1CN([C@H](C)CO)C(=O)c2cc(NC(=O)Nc3ccc(C(F)(F)F)cc3)ccc2O[C@@H]1CN(C)S(=O)(=O)c1cccs1	T cruzi growth-1 inconclusive | T cruzi growth-2 107.8 | T cruzi growth-3 inactive | 3T3 cytotox inactive | 3T3 cytotox 2 40.1
C[C@H](O)C#Cc1ccc2c(c1)O[C@H](CN(C)Cc1ccc(-c3ccccc3)cc1)[C@H](C)CN([C@H](C)CO)S2(=O)=O	T cruzi growth-1 99 (no result: IDH1 mut inh) | T cruzi growth-2 97 | T cruzi growth-3 97 | 3T3 cytotox inactive | 3T3 cytotox 2 106
Cc1ccc(S(=O)(=O)N(C)C[C@H]2OCCCC[C@@H](C)Oc3ccc(NS(=O)(=O)c4cccs4)cc3C(=O)N([C@H](C)CO)C[C@@H]2C)cc1	none
CC(C)CC#Cc1ccc2c(c1)O[C@@H](CN(C)C(=O)c1ccccc1F)[C@@H](C)CN([C@H](C)CO)S2(=O)=O	T cruzi growth-1 99 | T cruzi growth-2 inactive | T cruzi growth-3 inactive | 3T3 cytotox inactive | 3T3 cytotox 2 103
COc1ccc(S(=O)(=O)Nc2ccc3c(c2)C(=O)N([C@@H](C)CO)C[C@@H](C)[C@@H](CN(C)S(=O)(=O)c2cccs2)O3)cc1	none
C[C@@H]1CN([C@@H](C)CO)C(=O)c2cccc(NS(C)(=O)=O)c2O[C@@H]1CN(C)S(=O)(=O)c1cccs1	none
C[C@H]1CN([C@@H](C)CO)C(=O)c2cc(NC(=O)Nc3ccc(C(F)(F)F)cc3)ccc2O[C@@H]1CN(C)Cc1ccc(-c2ccccc2)cc1	T cruzi growth-1 113 (no result: IDH1 mut inh) | T cruzi growth-2 108 | T cruzi growth-3 inactive | 3T3 cytotox inactive | 3T3 cytotox 2 104
COCC(=O)N1[C@@H](CO)[C@@H]2c3ccccc3N(C(=O)Nc3ccccc3Cl)C[C@@H]21	none (no result: IDH1 mut inh)
COc1ccc(S(=O)(=O)Nc2ccc3c(c2)C(=O)N([C@@H](C)CO)C[C@H](C)[C@@H](CN(C)S(=O)(=O)c2ccc(OC)cc2)OCCCC[C@H](C)O3)cc1	T cruzi growth-1 inconclusive | T cruzi growth-2 104 | T cruzi growth-3 inactive | 3T3 cytotox inactive | 3T3 cytotox 2 inactive
O=C(Nc1ccc(F)cc1)N1CCCCN2[C@@H](CO)[C@H](c3ccc(-c4ccncc4)cc3)[C@@H]2C1	none (no result: IDH1 mut inh)
C[C@H](CO)N1C[C@H](C)[C@@H](CN(C)Cc2ccccc2)Oc2c(NC(=O)c3ccncc3)cccc2C1=O	none (no result: IDH1 mut inh)
Cc1ccc(S(=O)(=O)N(C)C[C@@H]2Oc3ccc(NC(=O)Cn4cnnn4)cc3C(=O)N([C@H](C)CO)C[C@H]2C)cc1	none
C[C@@H]1CN([C@H](C)CO)S(=O)(=O)c2ccc(C#Cc3ccccc3)cc2O[C@H]1CN(C)C(=O)Cc1ccccn1	T cruzi growth-1 inconclusive, Pf Dd2 inh inconclusive | T cruzi growth-2 100.0 | T cruzi growth-3 inactive | 3T3 cytotox inactive | 3T3 cytotox 2 84.8
C[C@@H]1CN([C@H](C)CO)C(=O)c2cccc(NC(=O)Nc3ccccc3)c2O[C@@H]1CN(C)C(=O)Nc1ccccc1	none (no result: IDH1 mut inh)
Cc1cccc(-c2ccc([C@H]3[C@@H](CO)N4CCCCN(Cc5cncnc5)C[C@@H]34)cc2)c1	T cruzi growth-1 106 (no result: IDH1 mut inh) | T cruzi growth-2 95 | T cruzi growth-3 inactive | 3T3 cytotox 37 | 3T3 cytotox 2 102
COc1cc(-c2c(C)cc(O)cc2O[C@@H]2O[C@H](CO)[C@@H](O)[C@H](O)[C@H]2O)oc(=O)c1	none (no result: GASC1 inh, T cruzi growth-1, Pf Dd2 inh)
CN(C)C(=O)c1ccc(-c2ccc([C@@H]3[C@H](CO)N4CCCCN(C(=O)C5CCC5)C[C@@H]34)cc2)cc1	T cruzi growth-1 106 (no result: GASC1 inh, IDH1 mut inh) | T cruzi growth-2 103 | T cruzi growth-3 inconclusive | 3T3 cytotox inactive | 3T3 cytotox 2 inactive
